# According to ChEMBL document CHEMBL5724801, “EUbOPEN Chemogenomics Library - Multiplex” (2024):
# Several values for one entry are separate records, joined by “and”; a condition that tells them apart may be missing. Equal values may be shown once.
# Tested on: U2OS
# Assay: Multiplex assay against U2OS
# Format: toxicity, cell-based
# Conditions: human
# How it was run: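 Cells were classed with CellPathfinder machine-learning gating, first as Hoechst high-intensity objects or normal cells, then (normal cells) as healthy, pyknosed or fragmented nuclei, and finally (pyknosed cells) as mitotic or apoptotic. Staining of live cells at seeding used Hoechst33342, BioTracker Green Microtubule Cytoskeleton Dye, MitoTracker Red and Annexin V Alexa Fluor 680, with imaging on a CQ1 microscope at 37°C and 5% CO2 after compound addition. Tubulin, mitochondrial-mass and membrane-permeability phenotypes are per cents of healthy-nucleus cells.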
# [1] = 12 h, 1 µM, compound concentration 1 uM
# [2] = 12 h, 10 µM, compound concentration 10 uM
# [3] = 24 h, 1 µM, compound concentration 1 uM
# [4] = 24 h, 10 µM, compound concentration 10 uM
# [5] = 48 h, 1 µM, compound concentration 1 uM
# [6] = 48 h, 10 µM, compound concentration 10 uM
compound,measurement,setting,value
CN1CCN2c3ncccc3Cc3ccccc3C2C1 (stereo not drawn) [MIRTAZAPINE],Population Apoptotic (%),[1],82% and 100%
same,Population Fragmented Nuclei (%),[1],21%
same,Population Healthy Nuclei (%),[1],67% and 72%
same,Population Hoechst High Intensity Objects (%),[1],1%
same,Population Membrane Permeable-Phenotype (%),[1],3% and 5%
same,Population Mitochondria Different-Phenotype (%),[1],1% and 6%
same,Population Mitotic Cells (%),[1],17% and 0%
same,Population Normal (%),[1],99% and 98%
same,Population Pyknosed Nuclei (%),[1],11% and 6%
same,Population Tubulin-Different-Phenotype (%),[1],2% and 3%
same,Population Apoptotic (%),[2],73% and 66%
same,Population Fragmented Nuclei (%),[2],19% and 13%
same,Population Healthy Nuclei (%),[2],71% and 82%
same,Population Hoechst High Intensity Objects (%),[2],3%
same,Population Membrane Permeable-Phenotype (%),[2],6% and 3%
same,Population Mitochondria Different-Phenotype (%),[2],5% and 4%
same,Population Mitotic Cells (%),[2],26% and 33%
same,Population Normal (%),[2],96%
same,Population Pyknosed Nuclei (%),[2],8% and 3%
same,Population Tubulin-Different-Phenotype (%),[2],6% and 0%
same,Population Apoptotic (%),[3],85% and 100%
same,Population Fragmented Nuclei (%),[3],15% and 26%
same,Population Healthy Nuclei (%),[3],76% and 63%
same,Population Hoechst High Intensity Objects (%),[3],2% and 3%
same,Population Membrane Permeable-Phenotype (%),[3],5% and 3%
same,Population Mitochondria Different-Phenotype (%),[3],3%
same,Population Mitotic Cells (%),[3],14% and 0%
same,Population Normal (%),[3],97% and 96%
same,Population Pyknosed Nuclei (%),[3],8% and 10%
same,Population Tubulin-Different-Phenotype (%),[3],2% and 4%
same,Population Apoptotic (%),[4],89% and 83%
same,Population Fragmented Nuclei (%),[4],18% and 9%
same,Population Healthy Nuclei (%),[4],71% and 85%
same,Population Hoechst High Intensity Objects (%),[4],2% and 0%
same,Population Membrane Permeable-Phenotype (%),[4],4% and 5%
same,Population Mitochondria Different-Phenotype (%),[4],2%
same,Population Mitotic Cells (%),[4],10% and 16%
same,Population Normal (%),[4],97% and 99%
same,Population Pyknosed Nuclei (%),[4],9% and 5%
same,Population Tubulin-Different-Phenotype (%),[4],0% and 5%
same,Total Cell Count,[4],314 and 108
same,Population Apoptotic (%),[5],83% and 92%
same,Population Fragmented Nuclei (%),[5],12% and 20%
same,Population Healthy Nuclei (%),[5],76% and 68%
same,Population Hoechst High Intensity Objects (%),[5],2% and 4%
same,Population Membrane Permeable-Phenotype (%),[5],4% and 8%
same,Population Mitochondria Different-Phenotype (%),[5],2% and 4%
same,Population Mitotic Cells (%),[5],16% and 7%
same,Population Normal (%),[5],97% and 95%
same,Population Pyknosed Nuclei (%),[5],10% and 11%
same,Population Tubulin-Different-Phenotype (%),[5],3% and 1%
same,Population Apoptotic (%),[6],95% and 100%
same,Population Fragmented Nuclei (%),[6],15% and 12%
same,Population Healthy Nuclei (%),[6],75% and 78%
same,Population Hoechst High Intensity Objects (%),[6],2%
same,Population Membrane Permeable-Phenotype (%),[6],7% and 3%
same,Population Mitochondria Different-Phenotype (%),[6],4% and 3%
same,Population Mitotic Cells (%),[6],5% and 0%
same,Population Normal (%),[6],97%
same,Population Pyknosed Nuclei (%),[6],9%
same,Population Tubulin-Different-Phenotype (%),[6],5% and 3%
same,Total Cell Count,[6],435 and 170
O=C(O)c1cc2ccccc2c(Cc2c(O)c(C(=O)O)cc3ccccc23)c1O [PAMOIC ACID],Population Apoptotic (%),[1],85% and 50%
same,Population Fragmented Nuclei (%),[1],23% and 15%
same,Population Healthy Nuclei (%),[1],68% and 73%
same,Population Hoechst High Intensity Objects (%),[1],1% and 0%
same,Population Membrane Permeable-Phenotype (%),[1],2% and 12%
same,Population Mitochondria Different-Phenotype (%),[1],0% and 6%
same,Population Normal (%),[1],98% and 100%
same,Population Pyknosed Nuclei (%),[1],8% and 11%
same,Population Tubulin-Different-Phenotype (%),[1],0% and 13%
same,Total Cell Count,[1],246 and 109
same,Population Apoptotic (%),[2],75% and 87%
same,Population Fragmented Nuclei (%),[2],19%
same,Population Healthy Nuclei (%),[2],75%
same,Population Hoechst High Intensity Objects (%),[2],2% and 0%
same,Population Membrane Permeable-Phenotype (%),[2],6% and 5%
same,Population Mitochondria Different-Phenotype (%),[2],1% and 3%
same,Population Mitotic Cells (%),[2],25% and 12%
same,Population Normal (%),[2],97% and 100%
same,Population Pyknosed Nuclei (%),[2],4% and 5%
same,Population Tubulin-Different-Phenotype (%),[2],4% and 2%
same,Total Cell Count,[2],259 and 140
same,Population Apoptotic (%),[3],92% and 76%
same,Population Fragmented Nuclei (%),[3],18% and 20%
same,Population Healthy Nuclei (%),[3],72% and 70%
same,Population Hoechst High Intensity Objects (%),[3],1% and 0%
same,Population Membrane Permeable-Phenotype (%),[3],2% and 11%
same,Population Mitochondria Different-Phenotype (%),[3],0% and 2%
same,Population Mitotic Cells (%),[3],8% and 23%
same,Population Normal (%),[3],98% and 99%
same,Population Pyknosed Nuclei (%),[3],8% and 9%
same,Population Tubulin-Different-Phenotype (%),[3],1% and 7%
same,Total Cell Count,[3],288 and 139
same,Population Apoptotic (%),[4],82% and 90%
same,Population Fragmented Nuclei (%),[4],17% and 13%
same,Population Healthy Nuclei (%),[4],76% and 79%
same,Population Hoechst High Intensity Objects (%),[4],3% and 1%
same,Population Membrane Permeable-Phenotype (%),[4],5% and 7%
same,Population Mitochondria Different-Phenotype (%),[4],2% and 3%
same,Population Mitotic Cells (%),[4],17% and 9%
same,Population Normal (%),[4],96% and 98%
same,Population Pyknosed Nuclei (%),[4],5% and 6%
same,Population Tubulin-Different-Phenotype (%),[4],3% and 7%
same,Total Cell Count,[4],314 and 163
same,Population Apoptotic (%),[5],83% and 90%
same,Population Fragmented Nuclei (%),[5],16% and 11%
same,Population Healthy Nuclei (%),[5],74% and 76%
same,Population Hoechst High Intensity Objects (%),[5],1% and 2%
same,Population Membrane Permeable-Phenotype (%),[5],2% and 9%
same,Population Mitochondria Different-Phenotype (%),[5],1% and 3%
same,Population Mitotic Cells (%),[5],16% and 10%
same,Population Normal (%),[5],98% and 97%
same,Population Pyknosed Nuclei (%),[5],9% and 11%
same,Population Tubulin-Different-Phenotype (%),[5],2% and 5%
same,Total Cell Count,[5],469 and 177
same,Population Apoptotic (%),[6],96% and 89%
same,Population Fragmented Nuclei (%),[6],15% and 20%
same,Population Healthy Nuclei (%),[6],77% and 66%
same,Population Hoechst High Intensity Objects (%),[6],3% and 0%
same,Population Membrane Permeable-Phenotype (%),[6],5% and 6%
same,Population Mitochondria Different-Phenotype (%),[6],1% and 2%
same,Population Mitotic Cells (%),[6],3% and 10%
same,Population Normal (%),[6],96% and 99%
same,Population Pyknosed Nuclei (%),[6],6% and 13%
same,Population Tubulin-Different-Phenotype (%),[6],4% and 2%
same,Total Cell Count,[6],455 and 218
COCCCN1CCC(NC(=O)c2cc(Cl)c(N)c3c2OCC3)CC1 [PRUCALOPRIDE],Population Apoptotic (%),[1],84% and 87%
same,Population Fragmented Nuclei (%),[1],30% and 21%
same,Population Healthy Nuclei (%),[1],63% and 71%
same,Population Hoechst High Intensity Objects (%),[1],1% and 0%
same,Population Membrane Permeable-Phenotype (%),[1],7% and 12%
same,Population Mitochondria Different-Phenotype (%),[1],3% and 7%
same,Population Mitotic Cells (%),[1],15% and 12%
same,Population Normal (%),[1],98% and 99%
same,Population Pyknosed Nuclei (%),[1],6% and 7%
same,Population Tubulin-Different-Phenotype (%),[1],4% and 8%
same,Total Cell Count,[1],207 and 110
same,Population Apoptotic (%),[2],68% and 47%
same,Population Fragmented Nuclei (%),[2],22% and 13%
same,Population Healthy Nuclei (%),[2],63% and 73%
same,Population Hoechst High Intensity Objects (%),[2],3% and 2%
same,Population Membrane Permeable-Phenotype (%),[2],4% and 1%
same,Population Mitochondria Different-Phenotype (%),[2],0% and 1%
same,Population Mitotic Cells (%),[2],31% and 52%
same,Population Normal (%),[2],96% and 97%
same,Population Pyknosed Nuclei (%),[2],13% and 12%
same,Population Tubulin-Different-Phenotype (%),[2],2% and 1%
same,Total Cell Count,[2],238 and 140
same,Population Apoptotic (%),[3],80%
same,Population Fragmented Nuclei (%),[3],26% and 23%
same,Population Healthy Nuclei (%),[3],65% and 69%
same,Population Hoechst High Intensity Objects (%),[3],2% and 1%
same,Population Membrane Permeable-Phenotype (%),[3],5% and 8%
same,Population Mitochondria Different-Phenotype (%),[3],3% and 4%
same,Population Mitotic Cells (%),[3],20%
same,Population Normal (%),[3],97% and 98%
same,Population Pyknosed Nuclei (%),[3],8% and 7%
same,Population Tubulin-Different-Phenotype (%),[3],5% and 7%
same,Total Cell Count,[3],247 and 132
same,Population Apoptotic (%),[4],87% and 77%
same,Population Fragmented Nuclei (%),[4],23% and 12%
same,Population Healthy Nuclei (%),[4],64% and 76%
same,Population Hoechst High Intensity Objects (%),[4],4% and 1%
same,Population Membrane Permeable-Phenotype (%),[4],5% and 3%
same,Population Mitochondria Different-Phenotype (%),[4],2%
same,Population Mitotic Cells (%),[4],12% and 22%
same,Population Normal (%),[4],95% and 98%
same,Population Pyknosed Nuclei (%),[4],12% and 11%
same,Population Tubulin-Different-Phenotype (%),[4],4% and 3%
same,Total Cell Count,[4],280 and 161
same,Population Apoptotic (%),[5],85% and 86%
same,Population Fragmented Nuclei (%),[5],20%
same,Population Healthy Nuclei (%),[5],73% and 67%
same,Population Hoechst High Intensity Objects (%),[5],3% and 2%
same,Population Membrane Permeable-Phenotype (%),[5],3% and 11%
same,Population Mitochondria Different-Phenotype (%),[5],1% and 6%
same,Population Mitotic Cells (%),[5],14% and 13%
same,Population Normal (%),[5],96% and 97%
same,Population Pyknosed Nuclei (%),[5],6% and 11%
same,Population Tubulin-Different-Phenotype (%),[5],3% and 9%
same,Total Cell Count,[5],352 and 199
same,Population Apoptotic (%),[6],88% and 90%
same,Population Fragmented Nuclei (%),[6],17% and 11%
same,Population Healthy Nuclei (%),[6],69% and 79%
same,Population Hoechst High Intensity Objects (%),[6],1%
same,Population Membrane Permeable-Phenotype (%),[6],5% and 3%
same,Population Mitochondria Different-Phenotype (%),[6],2% and 3%
same,Population Mitotic Cells (%),[6],11% and 9%
same,Population Normal (%),[6],98%
same,Population Pyknosed Nuclei (%),[6],12% and 9%
same,Population Tubulin-Different-Phenotype (%),[6],2% and 1%
same,Total Cell Count,[6],347 and 245
